pIC50: −log10 of the molar value. Each block holds one molecule with its values, some of them ahead of it.
Legend:
[1] = Lipophilicity (HPLC); assay type: physicochemical
P388 [2] = test: Optimal dose in mg/kg administered intraperitoneally on days 1,5 and 9 required to inhibit the growth of P388 leukemia cells was determined (in vivo); assay type: functional, Mus musculus
Method in brief: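 Mice were inoculated ip with 10^6 P388 cells. Drug was given ip as a solution in 0.1 mL 30% v/v EtOH/water on days 1, 5 and 9. The optimal dose (mg/kg per day) is the one giving maximal increase in life span; survivors were scored at 50 days, in groups of six.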

P388 [3] = test: (§1) Average increase in life span of treated animals over control groups of tumor-bearing untreated animals when given at optimal dose; NA means no significant activity (in vivo); assay type: functional, organism-based; settings: Mus musculus
Method in brief: (§2)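 Mice received drug ip as a solution in 0.1 mL 30% v/v EtOH/water at the optimal dose. For P388, 10^6 cells were inoculated ip and drug given on days 1, 5 and 9. For LL, 10^6 cells were inoculated iv and drug given on days 5, 9 and 13. ILS is the mean life-span increase over untreated tumor-bearing controls, significant above 20% (P388) or 40% (LL). Groups were of six. NA means no significant activity up to acutely toxic doses.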

L1210 [4] = test: Nanomolar concentration required to reduce the growth of L1210 cells in culture to 50% of control values after 70 h (in vitro); assay type: functional, cell-based; settings: Mus musculus, L1210, 70 h
Method in brief: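 L1210 cells were grown in culture with drug for 70 h. IC50 is the drug concentration (nM) reducing growth to 50% of control values.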

P388 [5] = test: (§3) Average increase in life span of treated animals over control groups of tumor-bearing untreated animals when given at optimal dose (in vivo); assay type: functional, Mus musculus
Method in brief: (§4)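 Mice inoculated ip with 10^6 P388 cells (drug ip on days 1, 5, 9) or iv with 10^6 Lewis lung cells (drug ip on days 5, 9, 13). Drug given as a solution in 0.1 mL 30% v/v EtOH/water, in mg/kg per day. Value is the average life-span increase versus untreated tumor-bearing controls at the optimal dose. Significance thresholds: ILS >20% (P388), >40% (LL). Groups of six.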

[6] = tested on: Lewis lung carcinoma cell line; test: as §1; assay type: functional, organism-based; settings: Mus musculus; method in brief: as §2
[7] = tested on: Lewis lung carcinoma cell line; test: Optimal dose required after intraperitoneal administration on days 5,9 and 13 to inhibit the growth of lewis lung carcinoma (LL) cells was determined (in vivo); assay type: functional, Mus musculus
Method in brief: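 Mice were inoculated iv with 10^6 Lewis lung cells. Drug was given ip in 0.1 mL 30% v/v EtOH/water on days 5, 9 and 13. The optimal dose (mg/kg per day) is the one giving maximal increase in life span; survivors were scored at 60 days, in groups of six.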

[8] = tested on: Lewis lung carcinoma cell line; test: as §3; assay type: functional, Mus musculus; method in brief: as §4
L1210 [9] = test: Tested for comparative cytotoxicity as ratio of IC50 value, relative to 3-substituted derivative (1.00).; assay type: functional, Mus musculus
L1210 [10] = test: Tested for comparative cytotoxicity as ratio of IC50 value, relative to OMe derivative (1.00).; assay type: functional, Mus musculus
[11] = tested on: Lewis lung carcinoma cell line; test: Average increase in life span of treated animals over control groups of tumor-bearing untreated animals when given at optimal dose;NA means no significant effect (in vivo); assay type: functional, organism-based; settings: Mus musculus; method in brief: as §2

Rm [1]: -0.41 | pIC50 (L1210 [4]): 6.26
Compound: COc1ccc(C(=O)NCCN(C)C)c2nc3ccccc3nc12
OD (P388 [2]): 225 mg/kg/day | ILSmax (P388 [3]): Not significant

Compound: CN(C)CCNC(=O)c1cccc2nc3c(ccc4ccccc43)nc12
Rm [1]: -0.32 | ILS max (P388 [5]): 29 | OD (P388 [2]): 45 mg/kg/day | ILS max [6]: Not significant | pIC50 (L1210 [4]): 6.51 | OD [7]: 45 mg/kg/day

Compound: CN(C)CCNC(=O)c1cccc2nc3cc(Cl)ccc3nc12
Rm [1]: -0.13 | ILS max (P388 [5]): 20 | OD (P388 [2]): 65 mg/kg/day | ILSmax [6]: Not significant | pIC50 (L1210 [4]): 5.94 | OD [7]: 65 mg/kg/day

Compound: CN(C)CCNC(=O)c1cccc2nc3ccccc3nc12
Rm [1]: -0.29 | ILS max (P388 [5]): 88 | ILS max [8]: 57 | OD (P388 [2]): 150 mg/kg/day | pIC50 (L1210 [4]): 5.85 | OD [7]: 150 mg/kg/day

Compound: COc1cccc2nc3cccc(C(=O)NCCN(C)C)c3nc12
Rm [1]: -0.42 | ILS max (P388 [5]): 106 | ILS max [8]: 128 | OD (P388 [2]): 100 mg/kg/day | pIC50 (L1210 [4]): 7.32 | OD [7]: 100 mg/kg/day

Compound: NC(=O)c1cc(Cl)cc2nc3ccccc3nc12
Ratio (L1210 [9]): 1 | Ratio (L1210 [10]): 0.4

Compound: Cc1ccc(C(=O)NCCN(C)C)c2nc3ccccc3nc12
ILS max [11]: Not significant | Rm [1]: 0.08 | ILS max (P388 [5]): 28 | OD (P388 [2]): 100 mg/kg/day | pIC50 (L1210 [4]): 6.40 | OD [7]: 150 mg/kg/day

Compound: Cc1ccc2nc3cccc(C(N)=O)c3nc2c1
Ratio (L1210 [9]): 1.5 | Ratio (L1210 [10]): 0.9

Rm [1]: -0.32 | pIC50 (L1210 [4]): 5.70
Compound: O=C(NCCNCCO)c1cccc2nc3ccccc3nc12
OD (P388 [2]): 65 mg/kg/day | ILS max (P388 [3]): Not significant | ILS max [6]: Not significant | OD [7]: 65 mg/kg/day

Compound: NC(=O)c1cccc2nc3cc(Cl)ccc3nc12
Ratio (L1210 [9]): 7.1 | Ratio (L1210 [10]): 0.3

Rm [1]: -0.21 | pIC50 (L1210 [4]): 4.96
Compound: O=C(NCCN1CCOCC1)c1cccc2nc3ccccc3nc12
OD (P388 [2]): 225 mg/kg/day | ILSmax (P388 [3]): Not significant | ILSmax [6]: Not significant | OD [7]: 225 mg/kg/day

Compound: COc1ccc2nc3c(C(N)=O)cccc3nc2c1
Ratio (L1210 [9]): 5 | Ratio (L1210 [10]): 1

Compound: Cc1ccc2nc3cccc(C(=O)NCCN(C)C)c3nc2c1
Rm [1]: -0.2 | ILS max (P388 [5]): 60 | ILS max [8]: 81 | OD (P388 [2]): 150 mg/kg/day | pIC50 (L1210 [4]): 6.20 | OD [7]: 225 mg/kg/day

Compound: Cc1cc(C(N)=O)c2nc3ccccc3nc2c1
Ratio (L1210 [9]): 1 | Ratio (L1210 [10]): 0.5

Compound: COc1cc(C(N)=O)c2nc3ccccc3nc2c1
Ratio (L1210 [9]): 1 | Ratio (L1210 [10]): 1

Compound: Cc1cc(C(=O)NCCN(C)C)c2nc3ccccc3nc2c1
Rm [1]: -0.15 | ILS max (P388 [5]): 91 | ILS max [8]: 158 | OD (P388 [2]): 225 mg/kg/day | pIC50 (L1210 [4]): 6.39 | OD [7]: 225 mg/kg/day

Compound: COc1cccc2nc3cccc(C(N)=O)c3nc12
Ratio (L1210 [9]): 0.05 | Ratio (L1210 [10]): 1

Compound: CCN(CC)CCNC(=O)c1cccc2nc3ccccc3nc12
Rm [1]: 0.09 | ILS max (P388 [5]): 43 | OD (P388 [2]): 225 mg/kg/day | ILS max [6]: Not significant | pIC50 (L1210 [4]): 5.68 | OD [7]: 150 mg/kg/day

Compound: CN(C)CCNC(=O)c1cccc2nc3cccc(Cl)c3nc12
Rm [1]: -0.37 | ILS max (P388 [5]): 61 | ILS max [8]: 124 | OD (P388 [2]): 30 mg/kg/day | pIC50 (L1210 [4]): 7.96 | OD [7]: 45 mg/kg/day

Compound: COc1ccc2nc3ccccc3nc2c1C(=O)NCCN(C)C
Rm [1]: -0.5 | ILS max (P388 [5]): 33 | ILS max [8]: 43 | OD (P388 [2]): 225 mg/kg/day | pIC50 (L1210 [4]): 5.79 | OD [7]: 225 mg/kg/day

Compound: COc1ccc2nc3cccc(C(N)=O)c3nc2c1
Ratio (L1210 [9]): 1.4 | Ratio (L1210 [10]): 1

Compound: NC(=O)c1cccc2nc3c(Cl)cccc3nc12
Ratio (L1210 [9]): 5 | Ratio (L1210 [10]): 0.6

From ChEMBL document CHEMBL1123882, “Potential antitumor agents. 51. Synthesis and antitumor activity of substituted phenazine-1-carboxamides” (J Med Chem, 1987)
